Assay results: ChEMBL document CHEMBL1124511, “N-(cyclohexylcarbonyl)-D-phenylalanines and related compounds. A new class of oral hypoglycemic agents. 2” (1989)

system: Mus musculus; experiment: Percent decrease in blood glucose level, after peroral administration of 100 mg/kg of compound in mice; Inactive; type: functional; settings: route oral

SMILES | Hypoglycemic activity [%]
O=C(O)[C@@H](Cc1ccccc1)NC(=O)[C@H]1CC[C@H](c2ccccc2)CC1 | <20
O=C(N[C@H](Cc1ccccc1)C(=O)O)C1CCCCCC1 | <20
CC(C)[C@H]1CC[C@H](C(=O)N[C@@H](Cc2ccccc2)C(N)=O)CC1 | <20
CC(C)[C@H]1CC[C@@H](C(=O)N[C@H](Cc2ccccc2)C(=O)O)CC1 | <20
CC(C)[C@H]1CC[C@H](C(=O)NCCc2ccccc2)CC1 | <20
CCCCC[C@H]1CC[C@H](C(=O)N[C@H](Cc2ccccc2)C(=O)O)CC1 | <20
O=C(N[C@H](Cc1ccccc1)C(=O)O)C1CC2CCC1C2 (stereo partly drawn) | <20
O=C(N[C@H](Cc1ccccc1)C(=O)O)C1CCc2ccccc2C1 (stereo partly drawn) | <20

species: Mus musculus; experiment: Hypoglycemic activity causing more than a 20% blood glucose decrease in fasting mice; type: functional; settings: not given
In short: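 Male ICR-CD1 mice, 5 weeks old, 18 h fasted, groups of five. Oral dosing as a suspension in 0.5% (carboxymethyl)cellulose–0.14 M NaCl, 1 mL/kg; vehicle control run in parallel. Carotid blood taken at 1 h; glucose by glucose-oxidase-peroxidase. Student's t test (p < 0.05). Value is the lowest dose giving >20% glucose decrease.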

SMILES | Minimum effective hypoglycemic dose [mg/kg]
CC[C@H]1CC[C@H](C(=O)N[C@H](Cc2ccccc2)C(=O)O)CC1 | 25
CCC[C@H]1CC[C@H](C(=O)N[C@H](Cc2ccccc2)C(=O)O)CC1 | 25
CC(C)[C@H]1CC[C@H](C(=O)N[C@H](Cc2ccccc2)C(=O)O)CC1 [NATEGLINIDE] | 1.6
C=C(C)[C@@H]1CC=C(C(=O)N[C@H](Cc2ccccc2)C(=O)O)CC1 | 25
C[C@H]1CC[C@H](C(=O)N[C@H](Cc2ccccc2)C(=O)O)CC1 | 25
O=C(N[C@H](Cc1ccccc1)C(=O)O)C1CCCCC1 | 100
CC(C)c1ccc(C(=O)N[C@H](Cc2ccccc2)C(=O)O)cc1 | 25
CC(C)(C)[C@H]1CC[C@H](C(=O)N[C@H](Cc2ccccc2)C(=O)O)CC1 | 6.3
CC(C)[C@H]1CC[C@H](C(=O)N[C@@H](Cc2ccccc2)C(=O)OCc2ccccc2)CC1 | 25
COC(=O)[C@H](Cc1ccccc1)NC(=O)[C@H]1CC[C@H](C(C)C)CC1 | 3.1
CCCC[C@H]1CC[C@H](C(=O)N[C@H](Cc2ccccc2)C(=O)O)CC1 | 25
O=C(N[C@H](Cc1ccccc1)C(=O)O)C1CCCC1 | 50
CC(C)[C@H]1CC[C@H](C(=O)N[C@@H](Cc2ccccc2)C(=O)O)CC1 [(S)-NATEGLINIDE] | 100
CCCCNC(=O)NS(=O)(=O)c1ccc(C)cc1 [TOLBUTAMIDE] | 25
CC(C)N(C(=O)[C@H](Cc1ccccc1)NC(=O)[C@H]1CC[C@H](C(C)C)CC1)C(C)C | 100
